Measured values reported in paper PMC10765384 (Bioorganic chemistry, 2023).
Read-outs that look alike come from different tables or passages of the source.

What was measured:
CYP 2C8 = target: T1, CYP 2C8 (Homo sapiens, UniProt P10632); test: CYP inhibition in human liver microsomes; format: in vitro ADME
T1 sequence (P10632 1-490): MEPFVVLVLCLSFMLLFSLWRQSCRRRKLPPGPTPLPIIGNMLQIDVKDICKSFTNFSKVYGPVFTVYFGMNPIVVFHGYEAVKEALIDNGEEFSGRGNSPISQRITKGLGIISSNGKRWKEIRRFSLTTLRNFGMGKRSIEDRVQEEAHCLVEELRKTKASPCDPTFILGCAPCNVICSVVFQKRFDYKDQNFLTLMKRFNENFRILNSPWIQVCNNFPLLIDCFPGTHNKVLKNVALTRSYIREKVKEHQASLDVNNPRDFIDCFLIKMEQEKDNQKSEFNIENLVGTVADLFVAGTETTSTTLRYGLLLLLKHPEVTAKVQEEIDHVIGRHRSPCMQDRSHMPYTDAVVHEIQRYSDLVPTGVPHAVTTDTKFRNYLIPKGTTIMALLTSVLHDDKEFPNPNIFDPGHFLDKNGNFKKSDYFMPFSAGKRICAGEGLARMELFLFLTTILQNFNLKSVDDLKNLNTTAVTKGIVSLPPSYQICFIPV

CYP 2C19 = CYP 2C19 (Homo sapiens, UniProt P33261); test: CYP inhibition in human liver microsomes; format: in vitro ADME
CYP 2B6 = target: T2, CYP 2B6 (Homo sapiens, UniProt P20813); test: CYP inhibition in human liver microsomes; format: in vitro ADME
T2 sequence (P20813 1-491): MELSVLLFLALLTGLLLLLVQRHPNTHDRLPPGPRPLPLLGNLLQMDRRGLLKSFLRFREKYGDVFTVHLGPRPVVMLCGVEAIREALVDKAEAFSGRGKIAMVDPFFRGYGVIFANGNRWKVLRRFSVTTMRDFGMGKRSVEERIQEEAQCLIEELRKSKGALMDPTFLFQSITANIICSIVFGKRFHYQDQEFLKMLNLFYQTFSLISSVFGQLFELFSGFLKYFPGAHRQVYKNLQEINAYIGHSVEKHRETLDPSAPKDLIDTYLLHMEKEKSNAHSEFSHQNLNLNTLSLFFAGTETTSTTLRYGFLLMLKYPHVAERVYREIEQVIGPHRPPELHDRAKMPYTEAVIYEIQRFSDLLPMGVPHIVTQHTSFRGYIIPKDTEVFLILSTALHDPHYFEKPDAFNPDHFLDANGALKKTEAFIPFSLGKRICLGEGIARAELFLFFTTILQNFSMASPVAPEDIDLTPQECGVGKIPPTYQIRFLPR

[1] = Cytotoxicity, CellTiter 96 assay in PBM cells; format: cell-based, human; conditions: human, peripheral blood mononuclear (PBM) cells
Procedure, shortened: (§1)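 Colorimetric non-radioactive cell proliferation read-out (CellTiter 96). CC50 is the test compound concentration that inhibited cell growth by 50%.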

[2] = Cytotoxicity, CellTiter 96 assay in CEM cells; format: cell-based, human; conditions: human, T lymphoblast (CEM) cells
Procedure, shortened: as §1

CYP 3A4 = CYP 3A4 (Homo sapiens, UniProt P08684); test: CYP inhibition in human liver microsomes; format: in vitro ADME; conditions: for CYP Inhibition (% at 10 μM) 3A4-M: midazolam substrate; for CYP Inhibition (% at 10 μM) 3A4-T: testosterone substrate
[3] = Cytotoxicity, CellTiter 96 assay in HepG2 cells; format: cell-based, human; conditions: human, hepatocellular carcinoma (HepG2) cells
Procedure, shortened: as §1

[4] = Cell permeability across Caco-2 cell monolayer; format: in vitro ADME; conditions: human
Procedure, shortened: (§2)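 Bidirectional transport of 2 μM test compound across Caco-2 monolayers at pH 7.4, in duplicate, with final DMSO below 1%. Plates were held 2 hr at 37°C, 5% CO2, saturated humidity, without shaking. Starting, donor and receiver solutions were analysed by LC/MS/MS. Lucifer yellow rejection after transport checked monolayer integrity.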

CYP 1A2 = target: T3, CYP 1A2 (Homo sapiens, UniProt P05177); test: CYP inhibition in human liver microsomes; format: in vitro ADME
T3 sequence (P05177 1-516): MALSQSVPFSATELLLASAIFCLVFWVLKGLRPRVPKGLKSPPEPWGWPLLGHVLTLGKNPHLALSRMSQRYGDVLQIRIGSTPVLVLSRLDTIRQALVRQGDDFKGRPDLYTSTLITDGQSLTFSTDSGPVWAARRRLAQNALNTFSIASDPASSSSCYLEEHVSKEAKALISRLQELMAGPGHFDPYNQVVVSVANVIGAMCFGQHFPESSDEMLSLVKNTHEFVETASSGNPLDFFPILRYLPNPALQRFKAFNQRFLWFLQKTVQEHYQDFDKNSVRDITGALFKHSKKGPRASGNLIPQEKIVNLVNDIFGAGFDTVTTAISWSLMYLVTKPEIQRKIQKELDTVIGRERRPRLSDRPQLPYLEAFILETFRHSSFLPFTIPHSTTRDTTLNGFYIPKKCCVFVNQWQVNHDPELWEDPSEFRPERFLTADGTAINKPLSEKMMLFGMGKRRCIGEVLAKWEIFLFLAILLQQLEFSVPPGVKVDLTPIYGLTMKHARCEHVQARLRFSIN
Procedure, shortened: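 Known CYP450 probe substrates were incubated with human liver microsomes (0.05–0.2 mg/mL), 1 mM NADPH, 100 mM potassium phosphate pH 7.4 and 3 mM MgCl2 at 37°C, with or without 10 μM test compound, in duplicate. Reactions were quenched with a solution containing internal standards. Each substrate's signature metabolite was quantified by LC/MS/MS.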

CYP 2D6 = CYP 2D6 (Homo sapiens, UniProt P10635); test: CYP inhibition in human liver microsomes; format: in vitro ADME
[5] = Liver microsome stability, mouse; format: in vitro ADME
Procedure, shortened: (§3)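 Test compound (1 μM), alone or with ritonavir at 0.3, 1 or 3 μM, was incubated with 1 mg/mL mouse or human liver microsomes in 100 mM potassium phosphate pH 7.4 with 5 mM MgCl2. NADPH (final 1 mM) started the reaction at 37°C. Aliquots at 0–90 min were quenched in ice-cold methanol, centrifuged, diluted 1:1 with water, and analysed by LC-MS/MS. Propranolol was the positive control.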

[6] = Cytotoxicity, CellTiter 96 assay in Vero cells; format: cell-based, African green monkey; conditions: African green monkey, kidney (Vero) cells
Procedure, shortened: as §1

[7] = Liver microsome stability, human; format: in vitro ADME
Procedure, shortened: as §3

CYP 2C9 = CYP 2C9 (Homo sapiens, UniProt P11712); test: CYP inhibition in human liver microsomes; format: in vitro ADME
[8] = tested on: HBV DNA replication in HepAD38 cells; test: Anti-HBV activity, 7-day assay in HepAD38 cells; format: cell-based, hepatitis B virus; conditions: for EC50: read-out: Anti-HBV activity EC50; for EC90: read-out: Anti-HBV activity EC90
hERG = hERG (Homo sapiens, UniProt Q12809); test: hERG inhibition, automated patch clamp in CHO cells; format: cell-based; conditions: room temperature
Procedure, shortened: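 Test article was applied at concentrations up to 10 μM, with n ≥ 3 per compound.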

HBV = conditions: humanized mouse model, in combination with entecavir; ref [7],[8]; cited from earlier work
[9] = tested on: human peripheral blood mononuclear (PBM) cells; test: Cytotoxicity, CellTiter 96 assay in PBM cells; format: cell-based; conditions: read-out: Cytotoxicity CC50 PBM; PBM cells
Procedure, shortened: as §1

[10] = tested on: human T lymphoblast (CEM) cells; test: Cytotoxicity, CellTiter 96 assay in CEM cells; format: cell-based; conditions: read-out: Cytotoxicity CC50 CEM; CEM cells
Procedure, shortened: as §1

[11] = tested on: human hepatocellular carcinoma (HepG2) cells; test: Cytotoxicity, CellTiter 96 assay in HepG2 cells; format: cell-based; conditions: read-out: Cytotoxicity CC50 HepG2; HepG2 cells
Procedure, shortened: as §1

Caco-2 cell monolayer = test: Cell permeability across Caco-2 cell monolayer; format: in vitro ADME
Procedure, shortened: as §2

[12] = tested on: African green monkey kidney (Vero) cells; test: Cytotoxicity, CellTiter 96 assay in Vero cells; format: cell-based; conditions: read-out: Cytotoxicity CC50 Vero; Vero cells
Procedure, shortened: as §1

Formation of glutathione = format: in vitro ADME; conditions: human liver microsomes 1 mg/mL, 1 mM GSH, 60 min, 37°C
[13] = Hepatitis B virus, HePAD38, 168 h
[14] = HepAD38 cells, 7-day assay, HBV DNA

Chain of CYP 3A4 (P08684 whole entry): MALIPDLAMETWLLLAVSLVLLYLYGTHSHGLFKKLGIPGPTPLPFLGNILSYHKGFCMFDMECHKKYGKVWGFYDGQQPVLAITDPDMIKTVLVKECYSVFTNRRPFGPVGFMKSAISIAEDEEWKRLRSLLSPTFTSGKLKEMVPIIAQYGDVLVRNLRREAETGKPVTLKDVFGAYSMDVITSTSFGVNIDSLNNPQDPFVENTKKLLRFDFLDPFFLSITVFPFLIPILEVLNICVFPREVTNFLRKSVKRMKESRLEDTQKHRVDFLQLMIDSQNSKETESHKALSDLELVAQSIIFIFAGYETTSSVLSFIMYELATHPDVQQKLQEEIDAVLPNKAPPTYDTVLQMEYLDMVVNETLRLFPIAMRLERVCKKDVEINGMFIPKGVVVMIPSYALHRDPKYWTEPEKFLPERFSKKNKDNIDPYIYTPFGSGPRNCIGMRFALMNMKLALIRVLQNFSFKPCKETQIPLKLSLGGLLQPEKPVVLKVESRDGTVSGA
Chain of CYP 2D6 (P10635 whole entry): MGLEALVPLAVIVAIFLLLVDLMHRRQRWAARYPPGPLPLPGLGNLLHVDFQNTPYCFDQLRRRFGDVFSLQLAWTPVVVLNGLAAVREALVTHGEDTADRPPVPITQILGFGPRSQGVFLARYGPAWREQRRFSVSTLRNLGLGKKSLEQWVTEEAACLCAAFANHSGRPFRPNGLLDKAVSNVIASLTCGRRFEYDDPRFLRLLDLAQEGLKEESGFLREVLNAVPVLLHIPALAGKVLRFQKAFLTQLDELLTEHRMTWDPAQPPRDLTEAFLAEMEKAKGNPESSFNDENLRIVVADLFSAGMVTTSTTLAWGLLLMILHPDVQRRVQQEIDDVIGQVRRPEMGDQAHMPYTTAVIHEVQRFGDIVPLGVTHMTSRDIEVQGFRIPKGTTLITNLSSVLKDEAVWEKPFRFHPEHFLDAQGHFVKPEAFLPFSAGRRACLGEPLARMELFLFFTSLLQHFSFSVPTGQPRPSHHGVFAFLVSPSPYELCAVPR
Chain of CYP 2C9 (P11712 whole entry): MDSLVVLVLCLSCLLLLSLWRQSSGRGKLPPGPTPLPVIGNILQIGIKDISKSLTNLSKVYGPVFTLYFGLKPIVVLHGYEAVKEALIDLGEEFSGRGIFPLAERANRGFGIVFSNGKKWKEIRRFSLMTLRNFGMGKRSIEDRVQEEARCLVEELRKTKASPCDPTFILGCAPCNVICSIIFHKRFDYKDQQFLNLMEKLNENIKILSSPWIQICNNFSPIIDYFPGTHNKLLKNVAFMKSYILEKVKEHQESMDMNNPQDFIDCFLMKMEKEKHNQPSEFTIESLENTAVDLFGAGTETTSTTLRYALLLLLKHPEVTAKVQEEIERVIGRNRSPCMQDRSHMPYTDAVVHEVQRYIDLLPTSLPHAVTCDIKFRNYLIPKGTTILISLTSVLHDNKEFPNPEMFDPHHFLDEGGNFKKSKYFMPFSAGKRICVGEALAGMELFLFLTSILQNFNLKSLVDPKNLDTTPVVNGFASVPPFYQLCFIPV
Chain of CYP 2C19 (P33261 whole entry): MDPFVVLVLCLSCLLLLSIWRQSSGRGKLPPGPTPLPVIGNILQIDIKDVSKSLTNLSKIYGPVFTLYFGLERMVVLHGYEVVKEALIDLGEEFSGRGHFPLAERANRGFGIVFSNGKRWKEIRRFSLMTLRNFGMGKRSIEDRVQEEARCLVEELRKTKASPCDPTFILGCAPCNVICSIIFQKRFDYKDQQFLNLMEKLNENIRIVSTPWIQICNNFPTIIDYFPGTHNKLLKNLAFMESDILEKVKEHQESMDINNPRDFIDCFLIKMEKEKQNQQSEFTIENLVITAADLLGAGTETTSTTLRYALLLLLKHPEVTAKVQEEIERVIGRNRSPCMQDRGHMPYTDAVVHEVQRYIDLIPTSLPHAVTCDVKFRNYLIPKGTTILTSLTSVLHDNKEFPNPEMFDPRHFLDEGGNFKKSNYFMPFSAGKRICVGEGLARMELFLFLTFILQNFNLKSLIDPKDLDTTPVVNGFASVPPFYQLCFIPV
Chain of hERG (Q12809 whole entry): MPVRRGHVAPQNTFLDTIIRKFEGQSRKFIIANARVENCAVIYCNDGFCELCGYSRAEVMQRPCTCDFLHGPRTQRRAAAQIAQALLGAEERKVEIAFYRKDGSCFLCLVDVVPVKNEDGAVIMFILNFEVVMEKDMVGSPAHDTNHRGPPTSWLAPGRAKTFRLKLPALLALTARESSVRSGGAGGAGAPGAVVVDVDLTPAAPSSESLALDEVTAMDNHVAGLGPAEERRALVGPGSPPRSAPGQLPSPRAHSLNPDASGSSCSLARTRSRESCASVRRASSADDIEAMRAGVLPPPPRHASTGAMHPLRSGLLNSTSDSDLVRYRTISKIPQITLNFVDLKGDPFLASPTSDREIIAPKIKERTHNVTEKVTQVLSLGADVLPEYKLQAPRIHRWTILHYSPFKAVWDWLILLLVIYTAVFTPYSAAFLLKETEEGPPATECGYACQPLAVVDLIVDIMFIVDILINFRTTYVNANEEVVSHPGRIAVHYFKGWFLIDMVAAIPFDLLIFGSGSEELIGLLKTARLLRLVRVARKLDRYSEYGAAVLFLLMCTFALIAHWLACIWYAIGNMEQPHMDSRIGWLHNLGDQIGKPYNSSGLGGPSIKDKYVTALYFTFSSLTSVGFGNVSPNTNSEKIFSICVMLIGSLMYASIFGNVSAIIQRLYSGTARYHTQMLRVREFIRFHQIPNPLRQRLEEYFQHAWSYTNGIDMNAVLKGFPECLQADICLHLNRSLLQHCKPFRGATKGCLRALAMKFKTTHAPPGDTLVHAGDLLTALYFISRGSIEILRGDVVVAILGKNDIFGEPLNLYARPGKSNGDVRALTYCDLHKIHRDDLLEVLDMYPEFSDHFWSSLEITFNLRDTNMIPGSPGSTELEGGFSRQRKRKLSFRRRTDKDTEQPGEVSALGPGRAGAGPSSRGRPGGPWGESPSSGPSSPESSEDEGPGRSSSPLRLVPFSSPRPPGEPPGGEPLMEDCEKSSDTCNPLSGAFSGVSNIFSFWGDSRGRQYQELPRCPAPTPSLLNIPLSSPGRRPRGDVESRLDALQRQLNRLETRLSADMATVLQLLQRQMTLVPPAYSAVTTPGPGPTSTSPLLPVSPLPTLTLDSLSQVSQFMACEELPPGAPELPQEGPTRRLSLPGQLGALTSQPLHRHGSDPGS

For `C#CCn1c(C)c(C(=O)C(=O)NC(C)(C)C#C)c(C)c1C(=O)Nc1ccc(F)c(F)c1` [Compound 10a, N-(3,4-Difluorophenyl)-3,5-dimethyl-4-(2-((2-methylbut-3-yn-2-yl)amino)-2-oxoacetyl)-1-(prop-2-yn-1-yl)-1H-pyrrole-2-carboxamide], the “CYP Inhibition (% at 10 μM) 2C8” value (CYP 2C8) was 95%, the “CYP Inhibition (% at 10 μM) 2C19” value (CYP 2C19) was 34% and the “CYP Inhibition (% at 10 μM) 2B6” value (CYP 2B6) was 5%. The CC50 [1] was greater than 100 µM, the CC50 [2] was greater than 100 µM and the “CYP Inhibition (% at 10 μM) 3A4-M” value (CYP 3A4) was 40%. The “CYP Inhibition (% at 10 μM) 3A4-T” value (CYP 3A4) was 40%, the CC50 [3] was greater than 100 µM and the Papp A→B at 2 h, 2 μM ([4]; Caco-2, pH 7.4) was 33.5 ×10⁻⁶ cm/s. The Papp B→A at 2 h, 2 μM ([4]; Caco-2, pH 7.4) was 10.9 ×10⁻⁶ cm/s, the recovery at 2 h, 2 μM ([4]; Caco-2, pH 7.4, Mean Recovery % A-B, Caco-2, A-B) was 100% and the recovery at 2 h, 2 μM ([4]; Caco-2, pH 7.4, Mean Recovery % B-A, Caco-2, B-A) was 74.6%. The “CYP Inhibition (% at 10 μM) 1A2” value (CYP 1A2) was 9%, the “CYP Inhibition (% at 10 μM) 2D6” value (CYP 2D6) was 8% and the “fold improvement of half-life on co-incubation with ritonavir” value ([5]; mouse liver microsomes, ritonavir at ratios up to 1/3) was 45 fold. The half-life at 1 μM ([5]; mouse, mouse liver microsomes, pH 7.4) was 2.4 min, the CC50 [6] was greater than 100 µM and the “fold improvement of half-life on co-incubation with ritonavir” value ([7]; human liver microsomes, ritonavir at ratios up to 1/3) was “two-fold”. For the same molecule, the half-life at 1 μM ([7]; human, human liver microsomes, pH 7.4) was 9 min, the “CYP Inhibition (% at 10 μM) 2C9” value (CYP 2C9) was 40% and the EC50 [8, 13] was 0.02 ± 0.03 nM. It also gave an EC90 [8, 13] of 0.0016 ± 0.0008 µM.

For `C#CCNC(=O)C(=O)c1c(C)c(C(=O)Nc2ccc(F)c(F)c2)n(C)c1C` [GLP-26, reference compound], the “CYP Inhibition (% at 10 μM) 2C8” value (CYP 2C8) is given as 54%, the “hERG % Inhibition at 10 μM” value (hERG) is given as 46.6% and the antiviral response (HBV) is given as “sustained antiviral response up to 12 weeks post treatment”. For the same molecule, the “CYP Inhibition (% at 10 μM) 2C19” value (CYP 2C19) was 15.9%, the “CYP Inhibition (% at 10 μM) 2B6” value (CYP 2B6) was −1.6% and the CC50 [9] was greater than 100 µM. The CC50 [10] was greater than 100 µM, the “CYP Inhibition (% at 10 μM) 3A4-M” value (CYP 3A4) was −7.2% and the “CYP Inhibition (% at 10 μM) 3A4-T” value (CYP 3A4) was 8.3%. For the same molecule, the CC50 [11] was greater than 100 µM, the “Permeability A-B” value (Caco-2 cell monolayer; Caco-2, 2 μM, pH 7.4, 2 hr, A-B) was 23.5 10^−6 cm/s and the “Permeability B-A” value (Caco-2 cell monolayer; Caco-2, 2 μM, pH 7.4, 2 hr, B-A) was 22.8 10^−6 cm/s. The “Mean Recovery % A-B” value (Caco-2 cell monolayer; Caco-2, A-B) was 86.3%, the “Mean Recovery % B-A” value (Caco-2 cell monolayer; Caco-2, B-A) was 98.7% and the “CYP Inhibition (% at 10 μM) 1A2” value (CYP 1A2) was −9.6%. For the same molecule, the “CYP Inhibition (% at 10 μM) 2D6” value (CYP 2D6) was 9.5%, the “Liver microsome stability t1/2 Mouse” value ([5]; mouse liver microsomes 1 mg/mL, compound alone) was 41 min and the CC50 [12] was 46 ± 30 µM. For the same molecule, the “Liver microsome stability t1/2 Human” value ([7]; human liver microsomes 1 mg/mL, compound alone) was greater than 60 min, the “CYP Inhibition (% at 10 μM) 2C9” value (CYP 2C9) was 11.7% and the EC50 [8, 14] was 4.6 ± 2 nM. For the same molecule, the EC90 [8, 14] was 0.0168 ± 0.0071 µM and the “GSH % Reactive metabolites at 25 μM” value (Formation of glutathione) was 0.8%.
